Hits are enriched below; roughly 2.4% of the tested compounds scored in any of these assays.
MT1-MMP act inh: blocks activation of human MT1-MMP. P50281. HT1080 RFP-PRO-GFP cells, GFP/RFP ratio fluorescence, overnight; percent of plate control window, DMSO zero. GFP/RFP ratio change, % at 20 µM. 360,000 tested, 0.061% active;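 active means GFP/RFP ratio change of at least 30% with cell ATP level not reduced by more than half and red fluorescence within 50% of control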
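Assay system: RFP-PRO-GFP reporter HT1080 cells; read-out basis: GFP/RFP fluorescence ratio; benchmarks: DMSO wells and RFP-L50D-GFP cells; doses: 20 µM single dose, 1% DMSO; schedule: overnight cell settling, then overnight compound exposure, 37 °C, 5% CO2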
Myeloid diff MLP: myeloid differentiation induction. ER-HoxA9 myeloid progenitors, lysozyme-GFP differentiation, flow cytometry. calls only at 10 µM. 360,000 tested, 1% active;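 active means normalized GFP-positive differentiation at or above the plate's own cutoff, the solvent-only control mean plus 3 SD; inconclusive means no clear call, values can overlap the other calls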;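 further: cells exposed to compound for four days before flow analysis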
beta cell repl: inducers of beta-cell replication in MIN6 cells | proliferation, % at 10 µM | MIN6 cells proliferation, ATPlite luminescence, 48 h; cells starved in 0.2% serum; 100% = growth in 10% serum | AID 2380 | 330,000 tested, 0.29% active;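 active means compounds whose signal lies at least 3.5 SD above the mean of all wells on their plate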;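 further: 0% = DMSO-treated cells in low-serum medium and 100% = 10% serum control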
DAGLB inh: diacylglycerol lipase beta (human) inhibition. HEK293T DAGLB membrane lysate, EnzChek fluorogenic substrate. inhibition, % at 5.17 µM. 340,000 tested, 0.059% active; in the data active means inhibition above about 34%;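 further: 0% = enzyme with vehicle and 100% = wells lacking enzyme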
SENP1 FRET inh: inhibitors of human SENP1 SUMO protease catalytic domain; AID 624204; 360,000 tested, 0.21% active; recombinant SENP1 catalytic domain, CyPet-SUMO1-YPet FRET cleavage; inhibition, % at 10 µM;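 active means inhibition at least 30% at 10 µM, raw YFP signal under a set limit, fluorescence ratio 0.5 to 1.5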;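 further: 0% = enzyme with DMSO and 100% = no enzyme wells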
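Material – human SENP1 catalytic domain · Input – SENP1 enzyme, 20 pM final · Compound dosing – single concentration of 10 µM compound, 0.5% DMSO final · Timing – enzyme reaction for 50 min at room temperature, dark · Measured by – FRET fluorescence in CFP and YFP emission channels · Control set – no-enzyme wells low, DMSO-plus-enzyme wells high control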
CendR NRP1 mod: modulators of CendR peptide binding to human neuropilin-1. 360,000 tested, 0.85% active. FAM-RPARPAR peptide binding to NRP-1, fluorescence polarization. O14786. inhibition, % at 25 µM;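 active means inhibition or corrected inhibition above about 18%, plus a signal ratio from 0.5 to 1.5, limit read from the data, passing the limit was not always enough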
Target sequence (O14786 whole entry, looked up): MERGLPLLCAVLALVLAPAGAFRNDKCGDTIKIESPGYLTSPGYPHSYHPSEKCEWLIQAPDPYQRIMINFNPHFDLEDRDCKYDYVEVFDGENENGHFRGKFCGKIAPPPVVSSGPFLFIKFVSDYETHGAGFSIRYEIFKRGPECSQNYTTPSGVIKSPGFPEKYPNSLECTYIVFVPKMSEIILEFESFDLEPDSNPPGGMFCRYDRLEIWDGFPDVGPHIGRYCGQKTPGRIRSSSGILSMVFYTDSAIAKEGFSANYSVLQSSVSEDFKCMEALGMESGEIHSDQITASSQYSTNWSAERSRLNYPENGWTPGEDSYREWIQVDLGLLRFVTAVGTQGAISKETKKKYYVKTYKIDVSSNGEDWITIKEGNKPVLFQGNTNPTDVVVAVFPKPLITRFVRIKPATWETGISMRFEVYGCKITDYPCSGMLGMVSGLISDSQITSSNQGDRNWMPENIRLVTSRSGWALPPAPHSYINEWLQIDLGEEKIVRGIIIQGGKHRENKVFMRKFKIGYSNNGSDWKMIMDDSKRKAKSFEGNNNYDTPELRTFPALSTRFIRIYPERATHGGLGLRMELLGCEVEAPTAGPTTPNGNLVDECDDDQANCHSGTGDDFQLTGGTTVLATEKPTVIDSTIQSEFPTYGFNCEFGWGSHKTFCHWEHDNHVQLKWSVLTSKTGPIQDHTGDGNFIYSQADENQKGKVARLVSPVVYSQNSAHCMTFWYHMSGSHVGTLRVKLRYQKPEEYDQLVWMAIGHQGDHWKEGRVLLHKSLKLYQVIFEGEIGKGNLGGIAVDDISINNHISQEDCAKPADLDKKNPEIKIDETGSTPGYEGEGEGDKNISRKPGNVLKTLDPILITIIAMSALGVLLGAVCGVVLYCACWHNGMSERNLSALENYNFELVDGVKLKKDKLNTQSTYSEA
Starred values were filed as active, the others as inactive.

CCc1cc2cc(C)ccc2nc1SCC(=O)N1CC(=O)Nc2ccccc21 was read as MT1-MMP act inh -7.0, Myeloid diff MLP inactive, beta cell repl -3.1, DAGLB inh 2.1, SENP1 FRET inh -1.9 and CendR NRP1 mod -0.5.
N/C(=N\OC(=O)c1ccc(Cl)cc1)c1ccccn1 was read as MT1-MMP act inh 0.5, Myeloid diff MLP inactive, beta cell repl -5.4, DAGLB inh -3.3, SENP1 FRET inh 4.2 and CendR NRP1 mod 19.8*.
For CCCCNC(=O)C1c2ccccc2OCC(=O)N1Cc1ccccc1 (stereo unspecified) the results were MT1-MMP act inh 8.2, Myeloid diff MLP inactive, SENP1 FRET inh 5.2 and CendR NRP1 mod -1.7.
Cc1nn(CC(=O)Nc2ccc3c(c2)nc2n3CCN(C3CCCCC3)C2)c(=O)c2ccccc12 was read as MT1-MMP act inh 0.2, Myeloid diff MLP inactive, beta cell repl -2.9, DAGLB inh 1.5, SENP1 FRET inh -33.7 and CendR NRP1 mod -1.0.
For COc1ccc(NC(=O)CCS(=O)(=O)c2ccc(Cl)cc2)cc1 the results were MT1-MMP act inh -2.3, Myeloid diff MLP active, beta cell repl 7.0, DAGLB inh -4.6, SENP1 FRET inh 0.8 and CendR NRP1 mod 5.7.
O=C(NNC(=O)C12CC3CC(CC(C3)C1)C2)c1ccccc1O was read as MT1-MMP act inh 5.9, Myeloid diff MLP inactive, beta cell repl -5.6, DAGLB inh 6.3, SENP1 FRET inh -0.3 and CendR NRP1 mod -5.2.
Screening CS(=O)(=O)N(CC(=O)NCCSCc1cccc(Cl)c1)c1ccc(F)cc1 returned MT1-MMP act inh -1.1, Myeloid diff MLP inactive, beta cell repl -2.7, DAGLB inh 0.1, SENP1 FRET inh 1.5 and CendR NRP1 mod 5.5.
`O=C(O)CCNc1nc(C(F)(F)F)nc2ccccc12` gave MT1-MMP act inh -4.7, Myeloid diff MLP active, beta cell repl -0.7, DAGLB inh -0.1, SENP1 FRET inh 2.9 and CendR NRP1 mod -1.3.
`Cc1ccc(/C=C/C2=NN(C)C(=O)CC2)cc1` gave MT1-MMP act inh -1.3, Myeloid diff MLP inactive, beta cell repl -4.4, DAGLB inh -1.4, SENP1 FRET inh 0.7 and CendR NRP1 mod 36.0*.
CC(C)(C)CNC(=O)C1(C)CCN1C(=O)Cc1ccc(C(C)(C)C)cc1 (stereo unspecified) was read as MT1-MMP act inh 7.1, Myeloid diff MLP inactive, SENP1 FRET inh -0.3 and CendR NRP1 mod 33.2*.
`CCn1c(C)nc2cc(C(=O)N/N=C(\C)c3ccc(N4CCOCC4)cc3)ccc21` gave MT1-MMP act inh 4.0, Myeloid diff MLP inactive, beta cell repl 2.7, DAGLB inh -2.3, SENP1 FRET inh 0.3 and CendR NRP1 mod -2.7.
COCCNC(=O)C(=O)Nc1cccc(Br)c1 was read as MT1-MMP act inh 7.7, Myeloid diff MLP inactive, beta cell repl -0.3, DAGLB inh 1.2, SENP1 FRET inh 1.0 and CendR NRP1 mod 28.6*.
For CCC(C)c1ccccc1NC(=O)COC(=O)c1ccc2[nH]c3c(c2c1)CCCC3 (stereo unspecified) the results were MT1-MMP act inh -11.4, Myeloid diff MLP active, beta cell repl -6.8, DAGLB inh -6.9, SENP1 FRET inh -6.1 and CendR NRP1 mod 20.1.
CC(C)Oc1ccc2ccccc2c1CNC[C@H]1O[C@@H](n2ccc(N)nc2=O)[C@H](O)[C@@H]1O was read as MT1-MMP act inh 1.0, Myeloid diff MLP inactive, DAGLB inh 3.8, SENP1 FRET inh -2.6 and CendR NRP1 mod -3.5.
For CCOC(=O)Cc1csc(NC(=O)Nc2ccc(Cl)cc2)n1 the results were MT1-MMP act inh -3.3, Myeloid diff MLP inactive, beta cell repl -2.2, DAGLB inh 0.8, SENP1 FRET inh 1.7 and CendR NRP1 mod 26.4*.
`CS(=O)(=O)Nc1ccc(C(=O)Nc2ccccc2-c2ccccc2)cc1` gave MT1-MMP act inh -0.5, Myeloid diff MLP inactive, beta cell repl -1.1, DAGLB inh -0.2, SENP1 FRET inh -0.1 and CendR NRP1 mod 26.6*.
Cc1cc(O)ccc1N/C=C(\C#N)c1nc2ccccc2o1 was read as MT1-MMP act inh -2.4, Myeloid diff MLP inactive, beta cell repl -2.3, DAGLB inh -1.2, SENP1 FRET inh -57.4 and CendR NRP1 mod -26.0.
Screening CCOC(=O)c1csc(-c2ccc(COC(=O)c3ccccc3)o2)n1 returned MT1-MMP act inh 5.2, Myeloid diff MLP inactive, SENP1 FRET inh 0.0 and CendR NRP1 mod -13.9.
`Nc1c(C(=O)Nc2ccc(S(=O)(=O)N3CCCC3)cc2)sc2nc3cc4c(cc3cc12)CCC4` gave MT1-MMP act inh -66.3, Myeloid diff MLP active, DAGLB inh 0.0, SENP1 FRET inh 45.7 and CendR NRP1 mod -37.5.
For O=[N+]([O-])c1c(Nc2ccccc2O)ccc2nonc12 the results were MT1-MMP act inh 0.4, Myeloid diff MLP inactive, beta cell repl -2.0, DAGLB inh 6.3, SENP1 FRET inh -1.7 and CendR NRP1 mod 25.3*.
COc1ccc(NC(=O)CCNS(=O)(=O)c2ccc3c(c2)c(=O)n(C)c(=O)n3C)c(OC)c1 was read as MT1-MMP act inh 1.6, Myeloid diff MLP active, beta cell repl 0.0, DAGLB inh -3.1, SENP1 FRET inh 0.2 and CendR NRP1 mod -2.6.
Screening CCCCNc1c(-c2ccc(OC)c(Sc3ccc(OC)cc3)c2)nc2cnccn12 returned MT1-MMP act inh -8.6, Myeloid diff MLP inactive, beta cell repl -6.0, DAGLB inh -0.6, SENP1 FRET inh -29.3 and CendR NRP1 mod -31.7.
CSc1nsc(/C=C/Nc2ccc(F)cc2)c1C#N was read as MT1-MMP act inh -38.4, Myeloid diff MLP active, beta cell repl -1.9, DAGLB inh -0.3, SENP1 FRET inh -25.0 and CendR NRP1 mod -94.6.
For COC(=O)/C=c1/s/c(=C(/C#N)C(=O)N2CCOCC2)n(-c2ccccc2)c1=O the results were MT1-MMP act inh 6.3, Myeloid diff MLP inactive, beta cell repl -2.2, DAGLB inh -1.7, SENP1 FRET inh 1.8 and CendR NRP1 mod 3.1.
`CC(C)(C)OC(=O)N1CCC(c2c(C(=O)N3CCN(C(=O)c4ccco4)CC3)cnn2-c2cccc(Cl)c2)CC1` gave MT1-MMP act inh -2.1, Myeloid diff MLP inactive, beta cell repl -3.8, DAGLB inh 3.3, SENP1 FRET inh -0.8 and CendR NRP1 mod 2.9.
O=C(/C=C/c1cccc(OCc2ccccc2)c1)c1cccnc1 was read as MT1-MMP act inh -1.0, Myeloid diff MLP inactive, beta cell repl -6.1, DAGLB inh 1.0, SENP1 FRET inh -1.2 and CendR NRP1 mod 3.4.
